# Assay results gathered from unrelated publications.
# Lines come from different studies, so protocols differ.
# ABL1 T315I non-phosphorylated: Tyrosine-protein kinase ABL1, non-phosphorylated (ABL1, Homo sapiens, UniProt P00519, T315I)
# ABL1 M351T: Tyrosine-protein kinase ABL1 (ABL1, Homo sapiens, UniProt P00519, M351T)
# ABL1 Y253F phosphorylated: Tyrosine-protein kinase ABL1, phosphorylated (ABL1, Homo sapiens, UniProt P00519, Y253F)
# ABL1 M351T phosphorylated: Tyrosine-protein kinase ABL1, phosphorylated (ABL1, Homo sapiens, UniProt P00519, M351T)
# ABL1 T315I phosphorylated: Tyrosine-protein kinase ABL1, phosphorylated (ABL1, Homo sapiens, UniProt P00519, T315I)
# ABL1 H396P: Tyrosine-protein kinase ABL1 (ABL1, Homo sapiens, UniProt P00519, H396P)
# ABL1 H396P phosphorylated: Tyrosine-protein kinase ABL1, phosphorylated (ABL1, Homo sapiens, UniProt P00519, H396P)
# ABL1 phosphorylated: Tyrosine-protein kinase ABL1, phosphorylated (ABL1, Homo sapiens, UniProt P00519)
# ABL1 F317I phosphorylated: Tyrosine-protein kinase ABL1, phosphorylated (ABL1, Homo sapiens, UniProt P00519, F317I)
# ABL1 E255K phosphorylated: Tyrosine-protein kinase ABL1, phosphorylated (ABL1, Homo sapiens, UniProt P00519, E255K)
SMILES,target,test,conditions,remaining binding [%]
O=C(c1ccc(Nc2nccc(-c3cc4ccccc4s3)n2)cc1)N1CCC(N2CCCC2)CC1,ABL1 T315I non-phosphorylated,"binding, competition with immobilised ligand",1 µM,2
CCN1CCN(Cc2ccc(C(=O)Nc3ccc(C)c(Oc4ccc5c(c4)CC(=O)N5)c3)cc2C(F)(F)F)CC1,"Tyrosine-protein kinase ABL1, non-phosphorylated (ABL1, Homo sapiens, UniProt P00519, F317L)","binding, competition with immobilised ligand",1 µM,2.9
N[C@H]1CCN(c2nccc(-c3cnn4ncccc34)n2)C1,ABL1 M351T,binding,1 µM,100
Nc1ncc2c(n1)-c1c([nH]c3ccc(C#CC4CC4)cc13)CCCC2,"Tyrosine-protein kinase ABL1, phosphorylated (ABL1, Homo sapiens, UniProt P00519, F317L)","binding, competition with immobilised ligand",1 µM,88
COc1cnc(Nc2cccc(S(N)(=O)=O)c2)nc1N1CCN(c2ccccc2)CC1,ABL1 Y253F phosphorylated,"binding, competition with immobilised ligand",1 µM,73
CNC(=O)Nc1ccc2c(c1)CC[C@@]21OC(=O)N(CC(=O)N(Cc2ccc(F)cc2)[C@@H](C)C(F)(F)F)C1=O,ABL1 T315I non-phosphorylated,"cell-free assay, competition with immobilised ligand",1 µM,78
CNC(=O)[C@@H]1CC[C@@H](n2c(-c3ccc4cnccc4c3)nc3ccc(C(=O)NCc4cccc(C(N)=O)c4)cc32)C1,ABL1 M351T phosphorylated,"binding, competition with immobilised ligand",1 µM,92
CNC(=O)Nc1ccc2c(c1)[C@@]1(CC2)OC(=O)N(CC(=O)N(Cc2ccc(F)cc2)[C@@H](C)C(F)(F)F)C1=O,ABL1 T315I phosphorylated,"cell-free assay, competition with immobilised ligand",1 µM,87
COc1ccnn2ncc(-c3ccnc(N(C)C)n3)c12,ABL1 H396P,binding,1 µM,100
O=C(NCCCN1CCOCC1)c1ccc(Nc2ncc(Cl)c(-c3ccc(Cl)s3)n2)cc1,ABL1 T315I phosphorylated,"binding, competition with immobilised ligand",1 µM,2.5
c1cncc(-c2cccc(Nc3nccc(NC4CCCCC4)n3)c2)c1,ABL1 H396P phosphorylated,"binding, competition with immobilised ligand",10 µM,29
CC1CCCN1c1nccc(-c2cnn3ncccc23)n1 (centres unmarked),"Tyrosine-protein kinase ABL1 (ABL1, Homo sapiens, UniProt P00519, T315I)",binding,1 µM,100
Cc1cnc(Nc2ccc(C(=O)N3CCC(N4CCCC4)CC3)cc2)nc1-c1cc2ccccc2s1,ABL1 phosphorylated,"binding, competition with immobilised ligand",1 µM,1.6
CN(C)c1ncc(F)c(-c2cnn3ncccc23)n1,ABL1 H396P,binding,1 µM,80
O=C(c1ccc(Nc2ncc(Cl)c(-c3ccc(Cl)s3)n2)cc1)N1CCC(N2CCCC2)CC1,ABL1 F317I phosphorylated,"binding, competition with immobilised ligand",1 µM,87
COc1ncc2cc3ccccc3nc2c1C#N,ABL1 T315I phosphorylated,"cell-free assay, competition with immobilised ligand",5 µM,89
COc1cnc(Nc2cccc(S(N)(=O)=O)c2)nc1N1CCN(c2ccccc2)C(=O)C1,ABL1 M351T phosphorylated,"binding, competition with immobilised ligand",1 µM,84
O=C(N[C@H]1CCCCC/C=C\C2C[C@@]2(C(=O)O)NC(=O)[C@@H]2C[C@@H](Oc3ccncc3)CN2C1=O)OC1CCCC1 (some centres unmarked),ABL1 M351T phosphorylated,"binding, competition with immobilised ligand",1 µM,89
O=C(c1ccc(Nc2ncc(Cl)c(-c3cc4ccccc4s3)n2)cc1)N1CCC(N2CCCC2)CC1,"Tyrosine-protein kinase ABL1, non-phosphorylated (ABL1, Homo sapiens, UniProt P00519, Q252H)","binding, competition with immobilised ligand",1 µM,7.5
O=C(NS(=O)(=O)c1ccc(NCC2CCOCC2)c([N+](=O)[O-])c1)c1ccc(N2CCN(Cc3ccc(C(F)(F)F)cc3-c3ccc(Cl)cc3)CC2)cc1Oc1cnc2[nH]ccc2c1,ABL1 F317I phosphorylated,binding,1 µM,100
O=C(Nc1c[nH]nc1C(=O)NC1CCNCC1)c1cc(F)cc(F)c1,ABL1 M351T phosphorylated,"binding, competition with immobilised ligand",1 µM,100
CC(C)CC(=O)N1CCc2nc(-c3ccc(Br)cc3)nc(N(C)Cc3ccccc3)c2C1,"Tyrosine-protein kinase ABL1, non-phosphorylated (ABL1, Homo sapiens, UniProt P00519, H396P)","cell-free assay, competition with immobilised ligand",0.1 µM,68
CN(C)c1nccc(-c2cnc3ncccn23)n1,"Tyrosine-protein kinase ABL1, non-phosphorylated (ABL1, Homo sapiens, UniProt P00519)","binding, competition with immobilised ligand",1 µM,84
O=C1NC(c2ccccn2)Sc2ccccc21 (centres unmarked),ABL1 E255K phosphorylated,"binding, competition with immobilised ligand",1 µM,77
O=C(NCCCN1CCOCC1)c1ccc(Nc2nccc(-c3cc4ccccc4s3)n2)cc1,ABL1 H396P phosphorylated,"binding, competition with immobilised ligand",1 µM,61
C=CC(=O)N1CCC(C(=O)NCC(=O)N2CCN(c3nc(-c4cnc(N)nc4C(F)F)nc(N4CCOCC4)n3)CC2)CC1,ABL1 E255K phosphorylated,"binding, competition with immobilised ligand",1 µM,87
CN(C)c1nccc(-c2cnn3ncccc23)n1,ABL1 phosphorylated,binding,1 µM,96
C[C@H](c1cccc(C#N)c1)n1cc(Cl)cc(C(N)=O)c1=N,"Tyrosine-protein kinase ABL1, phosphorylated (ABL1, Homo sapiens, UniProt P00519, Q252H)","cell-free assay, competition with immobilised ligand",1 µM,84
C[C@@H](c1ccc(-n2cnc3c(N)ncnc32)cc1)N1CCc2nn(C)c(Cc3ccccc3)c2C1=O,ABL1 M351T phosphorylated,"binding, competition with immobilised ligand",0.1 µM,49
C[C@H](c1ccc(F)cc1)N(Cc1cccc(C(=O)O)c1)C(=O)c1cnc2ccccc2c1,ABL1 T315I non-phosphorylated,"cell-free assay, competition with immobilised ligand",1 µM,85
O=C(NCC1CCOCC1)c1n[nH]cc1NC(=O)c1c(F)cccc1F,ABL1 Y253F phosphorylated,"binding, competition with immobilised ligand",1 µM,86
CN(CCCC(F)(F)F)c1nccc(-c2cnn3ncccc23)n1,ABL1 M351T,binding,1 µM,100
